Experimental data as given in publication PMC3498827 (The Biochemical journal, 2012).

Tests used:
[1] = tested on: four human PYK isoenzymes; assay: Irreversible inhibition of human PYK isoenzymes; assay type: biochemical
[2] = Solubility; assay type: physicochemical; details: relative to original screening hit NCGC00186526
[3] = target: Lys335Arg mutant of LmPYK (Leishmania mexicana, UniProt Q27686, K336R); assay: PYK inhibitor assay with Lys335Arg mutant; assay type: biochemical; details: 50 µM DBS, 0.4 mM PEP, identical assay conditions to wild-type
[4] = Chemical stability; details: hydrolysis of the linkage to saccharin moiety
[5] = target: HsRPYK (Homo sapiens, UniProt P30613); assay: Inhibition of HsRPYK; assay type: biochemical
HsRPYK, sequence (P30613 whole entry): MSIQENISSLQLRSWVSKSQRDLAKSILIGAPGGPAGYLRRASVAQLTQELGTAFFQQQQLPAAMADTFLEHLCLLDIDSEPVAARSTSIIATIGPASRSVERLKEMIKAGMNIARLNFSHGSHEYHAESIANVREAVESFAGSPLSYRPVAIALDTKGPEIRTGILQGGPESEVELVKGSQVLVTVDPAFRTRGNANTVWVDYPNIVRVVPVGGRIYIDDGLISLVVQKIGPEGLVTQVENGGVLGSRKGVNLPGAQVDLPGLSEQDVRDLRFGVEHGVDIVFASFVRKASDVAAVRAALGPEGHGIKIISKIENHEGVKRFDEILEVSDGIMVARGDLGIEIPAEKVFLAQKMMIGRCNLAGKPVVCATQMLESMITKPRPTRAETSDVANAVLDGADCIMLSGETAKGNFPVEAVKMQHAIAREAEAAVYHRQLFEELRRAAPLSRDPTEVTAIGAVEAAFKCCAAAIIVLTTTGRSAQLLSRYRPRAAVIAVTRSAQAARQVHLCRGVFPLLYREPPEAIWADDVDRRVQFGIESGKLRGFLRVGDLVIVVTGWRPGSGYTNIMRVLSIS

[6] = target: LmPYK (Leishmania mexicana, UniProt Q27686); assay: PYK inhibitor assay; assay type: biochemical
Procedure, shortened: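 Pre-incubation mix held at 25 °C: LmPYK 1.6 U/mL, 0.4 mM PEP, 3.2 U/mL lactate dehydrogenase and 0.2 mM NADH in 50 mM TEA pH 7.2, 100 mM KCl, 3 mM MgCl2, 10% glycerol. Test compound (final 50 µM, from DMSO stock) added last; buffer-only control. Every 20 min […], an aliquot was started with 0.2 mM ADP (final). A340 decrease followed for 2 min. Initial rate expressed as % of control.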

[7] = target: rabbit lactate dehydrogenase (Oryctolagus cuniculus, UniProt P13491); assay: Inhibition of coupling enzyme lactate dehydrogenase; assay type: biochemical; details: active-site Lys56
[8] = target: wild-type LmPYK (Leishmania mexicana, UniProt Q27686); assay: qHTS / LmPYK activity assay; assay type: biochemical

Structure (SMILES) | irreversible inhibition [1] | solubility [2] | change in activity over time [3] | stability [4] | IC50 [5] [µM] | time to maximal inhibition ([6]; 50 µM DBS, 25 °C) | inhibition at 50 µM ([6]; read-out: Maximal inhibition) [%] | inhibition of rabbit lactate dehydrogenase [7] | IC50 [8] [µM]
O=C(O)c1ccc(SC2=NS(=O)(=O)c3ccccc32)cc1 [DBS, 4-[(1,1-dioxo-1,2-benzothiazol-3-yl)sulfanyl]benzoic acid] | irreversibly inhibited | improved stability and solubility profiles | essentially no change in activity over time | improved stability and solubility profiles | 8 | ~ 250 min | ~80 | inability of DBS to inhibit | –
Cc1ccc(C)c(OC2=NS(=O)(=O)c3ccccc32)c1 [NCGC00186526] | – | – | – | – | – | – | – | – | 10
Cc1ccc(C)c(SC2=NS(=O)(=O)c3ccccc32)c1 [NCGC00188411] | – | – | – | Stable | – | – | – | – | 5
